In one assay the target is T1, Trehalose-phosphatase (Brugia malayi, UniProt A8NS89).
T1 sequence (A8NS89 whole entry): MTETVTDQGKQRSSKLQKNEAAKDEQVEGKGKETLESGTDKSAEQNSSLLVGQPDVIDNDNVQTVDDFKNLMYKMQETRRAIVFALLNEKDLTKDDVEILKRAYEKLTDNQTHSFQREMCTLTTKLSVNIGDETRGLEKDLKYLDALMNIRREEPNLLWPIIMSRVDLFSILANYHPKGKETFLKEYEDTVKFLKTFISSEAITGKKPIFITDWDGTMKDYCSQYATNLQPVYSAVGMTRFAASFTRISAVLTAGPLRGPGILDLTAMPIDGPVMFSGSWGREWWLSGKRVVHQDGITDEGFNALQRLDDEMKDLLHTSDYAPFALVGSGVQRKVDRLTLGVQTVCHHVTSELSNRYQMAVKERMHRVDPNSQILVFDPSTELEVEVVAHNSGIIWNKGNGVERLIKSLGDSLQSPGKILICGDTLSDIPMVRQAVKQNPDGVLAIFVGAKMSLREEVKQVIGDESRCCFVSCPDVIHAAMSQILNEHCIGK
The assay can be described thus: Competitive inhibition of Brugia malayi T6PP using T6P as substrate by Lineweaver-Burk plot analysis. The gist of the method: (§1)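 Continuous phosphate-release assay (EnzChek, MESG/purine nucleoside phosphorylase) at 25 °C. Initial velocities of T6P hydrolysis by T6PP were taken at varied T6P with inhibitor at 0, Ki and 2×Ki. Km and Vmax come from double-reciprocal plots.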

A short description of assay [1]: Inhibition of Ascaris suum T6PP using T6P as substrate by Lineweaver-Burk plot analysis.
The nature of assay [2]: Inhibition of Shigella boydii T6PP using T6P as substrate by Lineweaver-Burk plot analysis. A digest of the protocol: as §1
Assay [3] in a line: Inhibition of Salmonella typhimurium T6PP using T6P as substrate by Lineweaver-Burk plot analysis. Further details: species or system Salmonella enterica subsp. enterica serovar Typhimurium. A digest of the protocol:
as §1

The target of assay [4] is T2, Trehalose-phosphatase (Brugia malayi) (UniProt A8NS89).
T2 sequence (whole entry): T1 sequence (A8NS89 whole entry)
The assay can be described thus: Inhibition of Brugia malayi T6PP using T6P as substrate assessed as fraction of enzyme unbound with compound by measuring ratio of initial velocities of T6P substrate hydrolysis in presence and absence of compound at 1 mM […] by BioMol green dye based HTS assay.

The test system of a further assay is Ascaris suum. Nature of the assay: Inhibition of Ascaris suum T6PP using T6P as substrate assessed as fraction of enzyme unbound with compound by measuring ratio of initial velocities of T6P substrate hydrolysis in presence and absence of compound at 1 mM after 5 mins by BioMol green dye based HTS assay. A digest of the protocol:
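T6P is at half saturation ([T6P] = Km), with and without 1 mM inhibitor, at 25 °C. Released phosphate is detected with dye (30 min incubation) by A625. The reported value is V_I/V, the initial-velocity ratio.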

For assay [5], the system named is Shigella boydii. The assay can be described thus: Inhibition of Shigella boydii T6PP using T6P as substrate assessed as fraction of enzyme unbound with compound by measuring ratio of initial velocities of T6P substrate hydrolysis in presence and absence of compound at 1 mM after 5 mins by BioMol green dye based HTS assay. A digest of the protocol:
(§2)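 Freshly purified St-T6PP or Sb-T6PP (5–25 nM) in 50 mM Hepes pH 7.5, 25 mM NaCl, 2 mM MgCl₂, 5% glycerol at 25 °C. T6P at half saturation (Km) for each enzyme. Hydrolysis rate was compared with and without 1 mM inhibitor; phosphate read at 625 nm after 30 min incubation. The ratio VI/V gives the fraction of enzyme not inhibitor-bound.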

Assay [6] deals with Salmonella enterica subsp. enterica serovar Typhimurium. Nature of the assay: Inhibition of Salmonella typhimurium T6PP using T6P as substrate assessed as fraction of enzyme unbound with compound by measuring ratio of initial velocities of T6P substrate hydrolysis in presence and absence of compound at 1 mM after 5 mins by BioMol green dye based HTS assay. A digest of the protocol: as §2

Assay [7] has as its system Shigella boydii. The assay can be described thus: Inhibition of Shigella boydii T6PP assessed as Vmax for substrate using T6P as substrate by Lineweaver-Burk plot analysis. The gist of the method: as §1
The subject of assay [8] is Shigella boydii. The assay can be described thus: Inhibition of Shigella boydii T6PP assessed as Km for substrate using T6P as substrate by Lineweaver-Burk plot analysis. A digest of the protocol:
as §1

The term Ki denotes a dissociation constant, usually derived from enzyme kinetics or from competition with a known ligand. A high value points to a looser hold on the target. In the case of `O=S(=O)(O)OC[C@H]1O[C@H](O[C@H]2O[C@H](CO)[C@@H](O)[C@H](O)[C@H]2O)[C@H](O)[C@@H](O)[C@@H]1O`, the inhibitory constant (Ki) at Trehalose-phosphatase amounted to 80 µM; in assay [1] it was 50 µM; in assay [2], 330 µM; in assay [3] it was 180 µM. The Ratio in assay [4] was determined as 0.13; in the assay on Ascaris suum, 0.21; in the assay with Shigella boydii [5], 0.22; in assay [6], 0.01.

`O=S(=O)(O)OCc1cccc(O[C@@H]2O[C@H](CO)[C@@H](O)[C@H](O)[C@H]2O)c1`: the Ratio in [4] is 0.59; with Ascaris suum it was 0.98; in the assay on Shigella boydii [5], 0.8; in [6], 0.85.

In the case of `CC(=O)Nc1ccc(O[C@@H]2O[C@H](COS(=O)(=O)O)[C@@H](O)[C@H](O)[C@H]2O)cc1`, the Ratio in assay [4] was found to be 0.87; in the assay with Ascaris suum, 0.9; in the assay on Shigella boydii [5], 0.88; in assay [6] it was 0.85.

In general, Vmax refers to the rate approached at saturating substrate. Usually Km stands for the concentration of substrate that gives half-maximal velocity. Regarding `CCCCCCc1ccc(O[C@@H]2O[C@H](COS(=O)(=O)O)[C@@H](O)[C@H](O)[C@H]2O)cc1`, the Ki is 200 µM at Trehalose-phosphatase, 200 µM in [1], 140 µM in assay [2] and more than 400 µM in [3]. Further, the Vmax in the assay with Shigella boydii [7] turned out to be 0.534 µM/s. In addition, the Michaelis constant (Km) in the assay with Shigella boydii [8] was found to be 231 µM.

On to `OC[C@H]1O[C@@H](NC(=S)Nc2ccccc2)[C@H](O)[C@@H](O)[C@@H]1O`, for which the Ratio in assay [4] was determined as 0.99; in the assay with Ascaris suum, 0.81; in the assay with Shigella boydii [5], 0.92; in assay [6], 1.09.

On to `O=Cc1cccc(O[C@@H]2O[C@H](COS(=O)(=O)O)[C@@H](O)[C@H](O)[C@H]2O)c1`, for which the Ratio in [4] worked out at 1.05; in the assay on Ascaris suum, 0.78; in the assay on Shigella boydii [5], 0.81; in [6] it was 0.95.

Turning to `O=S(=O)(O)OC[C@H]1O[C@H](OCc2ccccc2)[C@H](O)[C@@H](O)[C@@H]1O`, the affinity at Trehalose-phosphatase, expressed as Ki, was 160 µM. Moreover, the Ratio in assay [4] came to 0.07; with Ascaris suum, 0.86; in the assay on Shigella boydii [5] it was 0.74; in [6] it was 0.47.

As to `O=S(=O)(O)OC[C@H]1O[C@@H](Oc2cccc3ccccc23)[C@H](O)[C@@H](O)[C@@H]1O`, the Ratio in assay [4] amounted to 0.85; in the assay with Ascaris suum it was 0.91; with Shigella boydii [5], 0.85; in assay [6], 0.8.

In the case of `CO[C@H]1O[C@H](COS(=O)(=O)O)[C@@H](OCc2ccccc2)[C@H](O)[C@H]1O`, the Ratio in [4] was 0.68; in the assay on Ascaris suum, 0.99; in the assay with Shigella boydii [5], 0.95; in assay [6], 0.97.

With `NS(=O)(=O)OCc1cccc(N[C@@H]2O[C@H](CO)[C@@H](O)[C@H](O)[C@H]2O)c1`, the Ratio in assay [4] is 1.05; in the assay with Ascaris suum it was 0.96; with Shigella boydii [5], 0.85; in assay [6], 1.

As for `O=Cc1ccc(O[C@@H]2O[C@H](COS(=O)(=O)O)[C@@H](O)[C@H](O)[C@H]2O)cc1`, the Ratio is 1 in [4], 0.81 in the assay with Ascaris suum, 1.06 with Shigella boydii [5] and 0.87 in assay [6].

`OC[C@H]1O[C@@H](Nc2ccccc2)[C@H](O)[C@@H](O)[C@@H]1O`: the Ratio turned out to be 1 in assay [4], 0.97 in the assay with Ascaris suum, 0.92 in the assay on Shigella boydii [5] and 0.77 in assay [6].

Consider `O=S(=O)(O)OC[C@H]1O[C@@H](Oc2ccccc2CO)[C@H](O)[C@@H](O)[C@@H]1O`, for which the Ratio in assay [4] worked out at 0.89; in the assay with Ascaris suum, 0.9; with Shigella boydii [5], 0.85; in assay [6], 0.73.

As for `COc1cc(C=O)cc(OC)c1O[C@@H]1O[C@H](COS(=O)(=O)O)[C@@H](O)[C@H](O)[C@H]1O`, the Ratio in assay [4] is 0.55; in the assay with Ascaris suum, 0.94; in the assay with Shigella boydii [5], 1; in assay [6], 0.96.

With `OC[C@H]1O[C@H](Oc2ccccc2)[C@H](O)[C@@H](O)[C@@H]1O`, the Ratio in assay [4] is 0.96; in the assay with Ascaris suum, 0.97; in the assay on Shigella boydii [5], 0.86; in assay [6], 1.

On to `O=S(=O)(O)OC[C@H]1O[C@H](O)[C@H](O)[C@@H](O)[C@@H]1O`, for which the Ratio in [4] worked out at 0.93; in the assay with Ascaris suum, 0.94; in the assay with Shigella boydii [5], 0.75; in assay [6], 0.84.

As to `CO[C@H]1O[C@H](COS(=O)(=O)O)[C@@H](O)[C@H](OCc2ccccc2)[C@H]1O`, the Ratio in assay [4] came out at 0.67; in the assay with Ascaris suum it was 1.04; with Shigella boydii [5], 0.84; in [6], 0.99.

With `O=S(=O)(O)OC[C@H]1O[C@@H](Oc2ccc(F)c(F)c2)[C@H](O)[C@@H](O)[C@@H]1O`, the Ratio in [4] amounted to 0.74; in the assay on Ascaris suum, 0.88; with Shigella boydii [5], 0.92; in assay [6] it was 0.89.

For the compound `CO[C@H]1O[C@H](COS(=O)(=O)O)[C@@H](O)[C@H](O)[C@H]1O`, the Ratio in [4] came to 0.8; in the assay on Ascaris suum, 1.07; in the assay with Shigella boydii [5], 1; in assay [6], 1.04.

Take `O=S(=O)(O)OC[C@H]1O[C@@H](Oc2cccc(CO)c2)[C@H](O)[C@@H](O)[C@@H]1O`: the Ratio in assay [4] was 0.69; in the assay on Ascaris suum, 0.63; in the assay with Shigella boydii [5], 0.46; in assay [6] it was 0.77.

For the compound `O=S(=O)(O)OC[C@H]1O[C@@H](Oc2ccc(CO)cc2)[C@H](O)[C@@H](O)[C@@H]1O`, the Ratio stood at 0.68 in assay [4], 0.76 with Ascaris suum, 0.67 in the assay with Shigella boydii [5] and 0.79 in [6].

For the compound `O=[N+]([O-])c1ccc(O[C@@H]2O[C@H](COS(=O)(=O)O)[C@@H](O)[C@H](O)[C@H]2O)cc1`, the Ratio is 0.64 in [4], 0.83 in the assay on Ascaris suum, 0.77 with Shigella boydii [5] and 0.68 in assay [6].

With `OC[C@H]1O[C@@H](Oc2ccccc2)[C@H](O)[C@@H](O)[C@@H]1O`, the Ratio in assay [4] worked out at 1.12; in the assay with Ascaris suum, 1; in the assay with Shigella boydii [5], 0.9; in [6] it was 0.87.

As for `O=S(=O)(O)OC[C@H]1O[C@@H](n2cc(-c3ccccc3)nn2)[C@H](O)[C@@H](O)[C@@H]1O`, the Ratio in [4] worked out at 0.98; with Ascaris suum, 0.76; with Shigella boydii [5], 0.9; in [6], 0.97.

On to `Nc1ccc(O[C@@H]2O[C@H](COS(=O)(=O)O)[C@@H](O)[C@H](O)[C@H]2O)cc1`, for which the Ratio was determined as 0.63 in assay [4], 0.74 with Ascaris suum, 1.03 in the assay on Shigella boydii [5] and 0.94 in assay [6].

Consider `O=Cc1ccccc1O[C@@H]1O[C@H](COS(=O)(=O)O)[C@@H](O)[C@H](O)[C@H]1O`, for which the Ratio in assay [4] was 0.79; with Ascaris suum it was 0.99; in the assay with Shigella boydii [5], 0.96; in assay [6], 0.85.

With `CCCCCCCCO[C@@H]1O[C@H](COS(=O)(=O)O)[C@@H](O)[C@H](O)[C@H]1O`, the Ratio in assay [4] turned out to be 0.72; in the assay with Ascaris suum, 0.9; in the assay on Shigella boydii [5] it was 0.79; in assay [6], 0.54.

On Trehalose-phosphatase, `OC[C@H]1O[C@H](O[C@H]2O[C@H](CO)[C@@H](O)[C@H](O)[C@H]2O)[C@H](O)[C@@H](O)[C@@H]1O` [TREHALOSE] registered an inhibition constant (Ki) of more than 10000 µM. Further, the Ratio came out at 0.98 in [4], 0.97 with Ascaris suum, 1.01 with Shigella boydii [5] and 0.88 in [6].

With `OC[C@H]1O[C@@H](n2cc(-c3ccccc3)nn2)[C@H](O)[C@@H](O)[C@@H]1O`, the Ratio in assay [4] was determined as 0.85; in the assay with Ascaris suum it was 0.96; in the assay with Shigella boydii [5], 1; in [6], 0.9.

Turning to `CO[C@H]1O[C@H](COS(=O)(=O)O)[C@@H](O)[C@H](O)[C@H]1OCc1ccccc1`, the Ratio in assay [4] amounted to 0.53; with Ascaris suum it was 0.96; in the assay with Shigella boydii [5] it was 1; in assay [6], 0.95.

(Values after ChEMBL document CHEMBL4004850, “Rational design of reversible inhibitors for trehalose 6-phosphate phosphatases” (Eur J Med Chem, 2017).)
